Measured values: PubChem BioAssay AID651942 (The Scripps Research Institute Molecular Screening Center, 2012)
Active and inactive are the calls of the source.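 How the source made its calls: active means inhibitor of the AddAB recombination enzyme whose half-maximal inhibitory concentration is at or below 10 µM; inactive means half-maximal inhibitory concentration above 10 µM.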

Test system: E. coli V3065 expressing H. pylori AddAB, T4 phage, OD growth
Assay: dose-dependent OD loss of phage-infected AddAB+ E. coli – absorbance, E. coli V3065, powder samples, round 2, AddAB inhibitor project, late-stage follow-up (AID 651942)
Summary of the method: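 Test system: E. coli V3065 carrying H. pylori addAB+; Medium: Cation Mueller Hinton broth; Reagent: mutant T4 phage, MOI 0.02; Doses: 10-point threefold series from 118.6 µM; Incubation: 60 min preincubation, 18 h post-infection, 37 °C; Measured by: optical density at 600 nm as bacterial growth measure; Control set: ciprofloxacin reference; Replicates: triplicate.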

Row | SMILES | IC50
1 | CCn1cc(C(=O)O)c(=O)c2cnc(N3CCN(C(=S)NCc4ccccc4)CC3)nc21 | 29.4 µM (inactive)
2 | CCn1cc(C(=O)O)c(=O)c2cnc(N3CCN(C(=S)Nc4cccc(C(F)(F)F)c4)CC3)nc21 | 1.03 µM
3 | CCn1cc(C(=O)O)c(=O)c2cnc(N3CCN(C(=S)NC(=O)c4cccc(C)c4)CC3)nc21 | 19 µM (inactive)
4 | CCn1cc(C(=O)O)c(=O)c2cnc(N3CCN(C(=S)Nc4ccc(Cl)cc4)CC3)nc21 | 6.5 µM
5 | CCn1cc(C(=O)O)c(=O)c2cnc(N3CCN(C(=S)Nc4ccccc4F)CC3)nc21 | 7.65 µM
6 | CCn1cc(C(=O)O)c(=O)c2cnc(N3CCN(C(=S)Nc4ccccc4OC)CC3)nc21 | 30.6 µM (inactive)
